# Measurements as given in paper PMC9157583 (Alzheimer's & Dementia : Translational Research & Clinical …, 2022).
# Values joined by “and” are separate entries in the source; they are usually repeats but may differ in a detail not shown here. Equal values may be shown once. Read-outs that look alike come from different tables or passages of the source.
# Experiments:
# [1] = test system: individuals with dementia with Lewy bodies; type: in vivo, human; details: bosutinib 100 mg once daily, 12 weeks
# [2] = Pharmacokinetics: bosutinib concentration in plasma of DLB participants; type: in vivo, human; details: for Tmax / AUC / Cmax: human; for AUC: AUC0‐4, plasma
# [3] = molecular target: Src (Homo sapiens, UniProt P12931); assay: Phospho‐Src; type: in vivo; details: bosutinib 100 mg compared to placebo, 12 weeks
# Src, sequence (P12931 whole entry): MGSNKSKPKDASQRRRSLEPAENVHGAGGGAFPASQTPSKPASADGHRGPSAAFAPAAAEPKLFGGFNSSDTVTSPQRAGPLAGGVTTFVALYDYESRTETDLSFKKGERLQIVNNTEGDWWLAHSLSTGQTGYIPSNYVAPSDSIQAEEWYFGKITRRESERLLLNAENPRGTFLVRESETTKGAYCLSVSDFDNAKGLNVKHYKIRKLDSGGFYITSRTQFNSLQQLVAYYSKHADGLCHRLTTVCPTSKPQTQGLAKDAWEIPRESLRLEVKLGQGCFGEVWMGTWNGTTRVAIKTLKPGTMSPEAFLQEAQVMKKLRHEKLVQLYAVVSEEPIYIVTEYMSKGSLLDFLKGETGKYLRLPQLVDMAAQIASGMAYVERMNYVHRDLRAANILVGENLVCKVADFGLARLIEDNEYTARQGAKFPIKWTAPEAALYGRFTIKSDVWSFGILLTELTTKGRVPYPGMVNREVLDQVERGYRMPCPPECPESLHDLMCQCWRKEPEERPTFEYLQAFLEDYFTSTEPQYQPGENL
# Summary of the method: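 Phospho-Src was assayed with a PathScan sandwich ELISA. CSF or plasma was added to wells coated with rabbit polyclonal antibody that captures Src phosphorylated at Tyr416. Samples came from DLB participants at baseline and after 12 weeks of oral test compound 100 mg daily or placebo. Within-group changes used a one-tailed paired Wilcoxon test; between-group changes used a one-tailed Welch-corrected unpaired t-test.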
# [4] = test system: dopamine metabolites DOPAC and HVA; assay: Quantification of dopamine metabolites DOPAC and HVA; type: in vivo, human; details: bosutinib 100 mg compared to placebo, 12 weeks
# Summary of the method: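 CSF DOPAC and HVA were derivatized with benzoyl chloride and quantified by UHPLC-MS/MS. CSF was obtained by lumbar puncture at baseline and week 12, 1–4 h after oral test compound 100 mg daily or placebo and ~2 h after the last levodopa dose. Values were given as mean ± SD, with one-sided tests at 5% type I error and 90% CI.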
# [5] = test system: alpha‐synuclein; assay: Total alpha‐synuclein ELISA in CSF and plasma; type: in vivo, human; details: bosutinib 100 mg compared to placebo, 12 weeks
# Summary of the method: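 Total alpha-synuclein in CSF and plasma was measured by solid-phase sandwich ELISA per the kit protocol, and the CSF/plasma ratio was calculated from the two levels. Samples were taken at baseline and week 12 from DLB participants given oral test compound 100 mg daily or placebo. Changes were compared within groups by one-tailed paired Wilcoxon test and between groups by one-tailed Welch t-test.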
# [6] = test system: alpha‐synuclein oligomer; assay: Oligomeric alpha‐synuclein ELISA in CSF and plasma; type: in vivo, human; details: CSF or plasma, bosutinib vs placebo
# Summary of the method: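 Oligomeric alpha-synuclein in CSF and plasma was quantified with a commercial quantitative ELISA kit per the manufacturer's protocol. Samples were drawn at baseline and week 12 from DLB participants on oral test compound 100 mg daily or matching placebo, 1–4 h after dosing and ~2 h after the last levodopa dose.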
# [7] = test system: Aβ40, Aβ42, total tau, p‐tau 181; assay: Aβ40, Aβ42, total tau, and p‐tau 181 ELISA in CSF and plasma; type: in vivo, human; details: CSF or plasma, bosutinib vs placebo
# Summary of the method: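 Plasma (10 mL blood) and lumbar-puncture CSF (~15 mL) were taken at baseline and at week 12 from DLB participants randomized 1:1 to oral test compound 100 mg daily or placebo. Sampling was 1–4 h post-dose, ~2 h after the last levodopa dose. Aβ40, Aβ42, total tau and p-tau181 were measured by Milliplex ELISA, with CSF and plasma run in parallel using the same reagents.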
# [8] = test system: individuals with dementia with Lewy bodies; assay: Exploratory clinical assessments; type: in vivo, human; details: change 12 week‐ baseline, bosutinib 100 mg vs. placebo; interval in brackets
# [9] = test system: Abl/SRC; details: cited from earlier work
# [10] = open label study, 12 months; cited from earlier work
# [11] = cited from earlier work
# [12] = for AUC / Cmax / Tmax: human, in vivo, po; for AUC: AUC0‐4, CSF
# [13] = 100 mg, 12 weeks vs single dose
# [14] = plasma, single oral dose 500 mg, normal individuals, n = 6
# [15] = CSF, 100 mg, 12 weeks vs single dose
# [16] = 100 mg, CSF, multiple oral doses 100 mg once daily, 12 weeks
# [17] = 100 mg, CSF, single oral dose 100 mg
# [18] = 200 mg, CSF, single oral dose 200 mg
compound,measurement,setting,value
"COc1cc(Nc2c(C#N)cnc3cc(OCCCN4CCN(C)CC4)c(OC)cc23)c(Cl)cc1Cl [Bosutinib, Bosutinib monohydrate]",Prolongation of QTc intervals,[1],no prolongation of QTc intervals
same,Serious adverse events (SAEs),[1],no serious adverse events
same,Total dropped out,"[1]; DLB, N = 13, number (%)",0 (0%)
same,"Adverse event: Dizziness, number of events (%)",[1]; N = 13,1 (7.7%)
same,"Adverse event: Falls, number of events (%)",[1]; N = 13,3 (23.1%)
same,"Adverse event: Flu, number of events (%)",[1]; N = 13,0 (0%)
same,"Adverse event: Impaction, number of events (%)",[1]; N = 13,0 (0%)
same,"Adverse event: Liver transaminases, number of events (%)",[1]; N = 13,1 (7.7%)
same,"Adverse event: Pain, number of events (%)",[1]; N = 13,3 (23.1%)
same,"Adverse event: Post‐lumbar puncture headache, number of events (%)",[1]; N = 13,1 (7.7%)
same,"Adverse event: Upper respiratory infection, number of events (%)",[1]; N = 13,0 (0%)
same,"Adverse event: Urinary incontinence, number of events (%)",[1]; N = 13,1 (7.7%)
same,"Adverse event: Urinary tract infection, number of events (%)",[1]; N = 13,1 (7.7%)
same,Total number of adverse events (AEs),"[1]; N = 13, 9 in placebo, P = 0.68",11
same,"Increase of plasma exposure (AUC0‐4), multiple doses compared to a single dose",[2]; [13],~3 fold
same,"Increase of plasma level (Cmax), multiple doses compared to a single dose",[2]; [13],more than 2 fold
same,Tmax,"[2]; oral, Tmax in the current study, between 0 and 4 hours, current study",3 to 4 h
same,AUC,"[2]; po, 100 mg, multiple oral doses 100 mg once daily, 12 weeks",73.1 ng·h/mL and 0.138 µM·h
same,AUC,"[2]; po, 100 mg, single oral dose 100 mg",25 ng·h/mL and 0.0479 µM·h
same,Cmax,"[2]; po, 100 mg, multiple oral doses 100 mg once daily, 12 weeks, n = 13",29.9 ng/mL and 56.4 nM
same,Cmax,"[2]; po, 100 mg, single oral dose 100 mg, n = 9",13.5 ng/mL and 25.5 nM
same,Tmax,"[2]; po, 100 mg, Tmax, multiple oral doses 100 mg once daily, 12 weeks",4 h
same,Tmax,"[2]; po, 100 mg, Tmax, single oral dose 100 mg, sampling 0 to 4 hours",3 h
same,AUC,"[2]; po, 200 mg, single oral dose 200 mg",36.9 ng·h/mL and 0.0696 µM·h
same,Cmax,"[2]; po, 200 mg, single oral dose 200 mg, n = 9",19.6 ng/mL and 37 nM
same,CSF p‐Src,"[3]; CSF, Figure 2D",could not demonstrate differences
same,Plasma active Src phosphorylated at Tyr416,"[3]; plasma, Figure 2C",significantly reduced
same,CSF DOPAC level,"[4]; CSF, Figure 2E",no statistically significant difference
same,CSF HVA level,"[4]; CSF, Figure 2F",no statistically significant difference
same,Plasma DOPAC level,"[4]; plasma, Figure 2G",significantly reduced
same,Plasma HVA level,"[4]; plasma, Figure 2H",significantly reduced
same,CSF alpha‐synuclein level,"[5]; CSF, Figure 2I",significantly reduced
same,CSF:plasma of alpha‐synuclein,[5]; Figure 2K,reduced
same,Oligomeric alpha‐synuclein,[6],no differences
same,Aβ40,[7],no differences
same,Aβ42,[7],no differences
same,Total tau,[7],no differences
same,p‐tau181,[7],no differences
same,Alzheimer's Disease Assessment Scale–Cognitive subscale (ADAS‐Cog),[8],"−0.66 (−4.67, 3.33)"
same,Clinician Assessment of Fluctuation (CAF),[8],"1 (−2,3)"
same,Irritability and Apathy Scale (IAS)‐_Participant_APATHY,[8],"0 (−3, 4)"
same,Irritability and Apathy Scale (IAS)‐_Participant_IRRITABILITY,[8],"0 (−2, 3)"
same,Irritability and Apathy Scale (IAS)‐_Partner_APATHY,[8],"−1 (−4, 2)"
same,Irritability and Apathy Scale (IAS)‐_Partner_IRRITABILITY,[8],"1 (−1, 4)"
same,Montreal Cognitive Assessment (MoCA),[8],"0 (−1, 2)"
same,Neuropsychiatric Inventory (NPI) frequency x severity,[8],"0 (−8, 9)"
same,Neuropsychiatric Inventory (NPI)_Caregiver Distress,[8],"2 (−1, 6)"
same,Problem Behaviours Assessment (PBA),[8],"1 (−14, 10)"
same,Timed Up and Go,[8],"0 (−3, 2)"
same,Unified Parkinson's Disease Rating Scale (Activities of Daily Living)‐Part II,[8],"−1 (−3, 2)"
same,Unified Parkinson's Disease Rating Scale (Motor)‐Part III,[8],"0 (−4, 4)"
same,Unified Parkinson's Disease Rating Scale (SUM Part II+III),[8],"−1 (−6, 5)"
same,Unified Parkinson's Disease Rating Scale (UPDRS‐Cognition)‐Part I,[8],"0 (−2, 1)"
same,Unified Parkinson's Disease Rating Scale (total Part I+III),[8],"−2 (−7, 6)"
same,IC50,[9],1.2 nM
same,Repeatable Battery for the Assessment of Neuropsychological Status (RBANS),[10],less decline
same,Tmax in previous studies,[11]; between 0 and 24 hours,around 6 hours
same,AUC0‐24,[11]; [14],2190 ± 661 ng/h/mL
same,Tmax,[11]; [14],3.50 (2.00–6.00) hrs
same,"Increase of CSF exposure (AUC0‐4), multiple doses compared to a single dose",[12]; [15],10 fold
same,"Increase of CSF level (Cmax), multiple doses compared to a single dose",[12]; [15],9 fold
same,AUC,"[12]; 100 mg, multiple oral doses 100 mg once daily, 12 weeks",1.15 ng·h/mL and 0.00216 µM·h
same,AUC,"[12]; 100 mg, single oral dose 100 mg",0.14 ng·h/mL and 0.00026 µM·h
same,Cmax,[12]; [16],0.94 ± 0.32 nM
same,Cmax,"[12]; 100 mg, CSF, multiple oral doses 100 mg once daily, 12 weeks, n = 13",0.5 ± 0.17 ng/mL
same,Cmax,[12]; [17],0.11 ± 0.08 nM
same,Cmax,"[12]; 100 mg, CSF, single oral dose 100 mg, n = 9",0.06 ± 0.04 ng/mL
same,Tmax,[12]; [16],3 h
same,Tmax,[12]; [17],2 h
same,AUC,"[12]; 200 mg, single oral dose 200 mg",0.24 ng·h/mL and 0.00044 µM·h
same,Cmax,[12]; [18],0.25 ± 0.09 nM
same,Cmax,"[12]; 200 mg, CSF, single oral dose 200 mg, n = 9",0.13 ± 0.06 ng/mL
same,Tmax,[12]; [18],4 h
